Reference: ChEMBL document CHEMBL1122592, “Synthesis and evaluation of radioiodinated terminal p-iodophenyl-substituted alpha- and beta-methyl-branched fatty acids” (1984)

What was measured:
Assay type in all cases: functional
Rattus norvegicus [1] = assay: Heart uptake in percent injected dose/gram (range) was determined in female fischer rat after 1251-labelled compound complexed with bovine serum albumin was injected intravenously after 5 minutes
How it was run: (§1)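 Female Fischer 344 rats, 10–12 weeks old (170–200 g), fed and watered ad libitum. ¹²⁵I-labeled fatty acid in 0.5 mL absolute ethanol added dropwise to stirred 6% bovine serum albumin at 40 °C (final ethanol 10%), 0.22-μm filtered, given into a lateral tail vein under ether anesthesia. At set times: ether anesthesia, cervical fracture, organs excised, rinsed, blotted, weighed and gamma counted. Values are % injected dose/g, 3–4 rats per time point.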

Rattus norvegicus [2] = assay: Heart uptake in percent injected dose/gram (range) was determined in female fischer rat after 1251-labelled compound complexed with bovine serum albumin was injected intravenously after 60 minutes; how it was run: as §1
Rattus norvegicus [3] = assay: Lungs uptake in percent injected dose/gram (range) was determined in female fischer rat after 1251-labelled compound complexed with bovine serum albumin was injected intravenously after 5 minutes; how it was run: as §1
Rattus norvegicus [4] = assay: Lungs uptake in percent injected dose/gram (range) was determined in female fischer rat after 1251-labelled compound complexed with bovine serum albumin was injected intravenously after 60 minutes; how it was run: as §1
Rattus norvegicus [5] = assay: Blood uptake in percent injected dose/gram (range) was determined in female fischer rat after 1251-labelled compound complexed with bovine serum albumin was injected intravenously after 5 minutes; how it was run: as §1
Rattus norvegicus [6] = assay: Blood uptake in percent injected dose/gram (range) was determined in female fischer rat after 1251-labelled compound complexed with bovine serum albumin was injected intravenously after 60 minutes; how it was run: as §1
Rattus norvegicus [7] = assay: Thyroid uptake in percent injected dose/gram (range) was determined in female fischer rat after 1251-labelled compound complexed with bovine serum albumin was injected intravenously after 5 minutes; how it was run: as §1
Rattus norvegicus [8] = assay: Thyroid uptake in percent injected dose/gram (range) was determined in female fischer rat after 1251-labelled compound complexed with bovine serum albumin was injected intravenously after 60 minutes; how it was run: as §1
Rattus norvegicus [9] = assay: Kidneys uptake in percent injected dose/gram (range) was determined in female fischer rat after 1251-labelled compound complexed with bovine serum albumin was injected intravenously after 5 minutes; how it was run: as §1
Rattus norvegicus [10] = assay: Kidneys uptake in percent injected dose/gram (range) was determined in female fischer rat after 1251-labelled compound complexed with bovine serum albumin was injected intravenously after 60 minutes; how it was run: as §1
Rattus norvegicus [11] = assay: Liver uptake in percent injected dose/gram (range) was determined in female fischer rat after 1251-labelled compound complexed with bovine serum albumin was injected intravenously after 5 minutes; how it was run: as §1
Rattus norvegicus [12] = assay: Liver uptake in percent injected dose/gram (range) was determined in female fischer rat after 1251-labelled compound complexed with bovine serum albumin was injected intravenously after 60 min; how it was run: as §1
Rattus norvegicus [13] = assay: Heart uptake in percent injected dose/gram (range) was determined in female fischer rat after 1251-labelled compound complexed with bovine serum albumin was injected intravenously after 4 hours; how it was run: as §1
Rattus norvegicus [14] = assay: Heart uptake in percent injected dose/gram (range) was determined in female fischer rat after 1251-labelled compound complexed with bovine serum albumin was injected intravenously after 30 minutes; how it was run: as §1
Rattus norvegicus [15] = assay: Kidneys uptake in percent injected dose/gram (range) was determined in female fischer rat after 1251-labelled compound complexed with bovine serum albumin was injected intravenously after 30 minutes; how it was run: as §1
Rattus norvegicus [16] = assay: Kidneys uptake in percent injected dose/gram (range) was determined in female fischer rat after 1251-labelled compound complexed with bovine serum albumin was injected intravenously after 4 hours; how it was run: as §1
Rattus norvegicus [17] = assay: Blood uptake in percent injected dose/gram (range) was determined in female fischer rat after 1251-labelled compound complexed with bovine serum albumin was injected intravenously after 30 minutes; how it was run: as §1
Rattus norvegicus [18] = assay: Blood uptake in percent injected dose/gram (range) was determined in female fischer rat after 1251-labelled compound complexed with bovine serum albumin was injected intravenously after 4 hours; how it was run: as §1
Rattus norvegicus [19] = assay: Lungs uptake in percent injected dose/gram (range) was determined in female fischer rat after 1251-labelled compound complexed with bovine serum albumin was injected intravenously after 4 hours; how it was run: as §1
Rattus norvegicus [20] = assay: Thyroid uptake in percent injected dose/gram (range) was determined in female fischer rat after 1251-labelled compound complexed with bovine serum albumin was injected intravenously after 30 minutes; how it was run: as §1
Rattus norvegicus [21] = assay: Thyroid uptake in percent injected dose/gram (range) was determined in female fischer rat after 1251-labelled compound complexed with bovine serum albumin was injected intravenously after 4 hours; how it was run: as §1
Rattus norvegicus [22] = assay: Liver uptake in percent injected dose/gram (range) was determined in female fischer rat after 1251-labelled compound complexed with bovine serum albumin was injected intravenously after 30 minutes; how it was run: as §1
Rattus norvegicus [23] = assay: Liver uptake in percent injected dose/gram (range) was determined in female fischer rat after 1251-labelled compound complexed with bovine serum albumin was injected intravenously after 4 hours; how it was run: as §1
Rattus norvegicus [24] = assay: Lungs uptake in percent injected dose/gram (range) was determined in female fischer rat after 1251-labelled compound complexed with bovine serum albumin was injected intravenously after 30 minutes; how it was run: as §1
Rattus norvegicus [25] = assay: Heart uptake in percent injected dose/gram (range) was determined in female fischer rat after 1251-labelled compound complexed with bovine serum albumin was injected intravenously after 5 hours; how it was run: as §1
Rattus norvegicus [26] = assay: Lungs uptake in percent injected dose/gram (range) was determined in female fischer rat after 1251-labelled compound complexed with bovine serum albumin was injected intravenously after 5 hours; how it was run: as §1
Rattus norvegicus [27] = assay: Blood uptake in percent injected dose/gram (range) was determined in female fischer rat after 1251-labelled compound complexed with bovine serum albumin was injected intravenously after 5 hours; how it was run: as §1
Rattus norvegicus [28] = assay: Thyroid uptake in percent injected dose/gram (range) was determined in female fischer rat after 1251-labelled compound complexed with bovine serum albumin was injected intravenously after 5 hours; how it was run: as §1
Rattus norvegicus [29] = assay: Kidneys uptake in percent injected dose/gram (range) was determined in female fischer rat after 1251-labelled compound complexed with bovine serum albumin was injected intravenously after 5 hours; how it was run: as §1
Rattus norvegicus [30] = assay: Liver uptake in percent injected dose/gram (range) was determined in female fischer rat after 1251-labelled compound complexed with bovine serum albumin was injected intravenously after 5 hours; how it was run: as §1
Rattus norvegicus [31] = assay: Thyroid uptake in percent injected dose/gram (range) was determined in female fischer rat after 1251-labelled compound complexed with bovine serum albumin was injected intravenously after 60 min; how it was run: as §1

Compound	Activity (Rattus norvegicus [1])	Activity (Rattus norvegicus [2])	Activity (Rattus norvegicus [3])	Activity (Rattus norvegicus [4])	Activity (Rattus norvegicus [5])	Activity (Rattus norvegicus [6])	Activity (Rattus norvegicus [7])	Activity (Rattus norvegicus [8])	Activity (Rattus norvegicus [9])	Activity (Rattus norvegicus [10])	Activity (Rattus norvegicus [11])	Activity (Rattus norvegicus [12])	Activity (Rattus norvegicus [13])	Activity (Rattus norvegicus [14])	Activity (Rattus norvegicus [15])	Activity (Rattus norvegicus [16])	Activity (Rattus norvegicus [17])	Activity (Rattus norvegicus [20])	Activity (Rattus norvegicus [22])	Activity (Rattus norvegicus [24])	also measured
O=C(O)CCCCCCCCCCCCCc1ccc(I)cc1	2.72%	1.78%	1.55%	1.39%	1.58%	1.48%	1.64%	2.56%	1.64%	1.94%	4.82%	2.04%	–	–	–	–	–	–	–	–	–
O=C(O)CCCCCCCCCCCCCCc1ccc(I)cc1 [IOCANLIDIC ACID]	2.98%	2.34%	1.26%	1.29%	0.91%	1.32%	7.08%	7.37%	0.84%	1.05%	6.69%	3.76%	0.93%	2.67%	1.08%	0.88%	1.5%	10.28%	5.31%	1.36%	Activity (Rattus norvegicus [18]): 0.7%; Activity (Rattus norvegicus [19]): 0.97%; Activity (Rattus norvegicus [21]): 8.54%; Activity (Rattus norvegicus [23]): 1.72%
CC(CCCCCCCCCCCCc1ccc(I)cc1)C(=O)O (racemic)	1.71%	1.52%	1.13%	1.13%	1.8%	1.64%	7.56%	11.5%	1.68%	1.85%	7.61%	2.94%	–	1.58%	1.95%	–	1.83%	5.3%	3.85%	1.03%	Activity (Rattus norvegicus [25]): 0.59%; Activity (Rattus norvegicus [26]): 0.77%; Activity (Rattus norvegicus [27]): 1.07%; Activity (Rattus norvegicus [28]): 13.95%; Activity (Rattus norvegicus [29]): 1.36%; Activity (Rattus norvegicus [30]): 1.52%
CC(CCCCCCCCCCCCc1ccc(I)cc1)CC(=O)O (racemic) [IODOFILTIC ACID]	4.62%	4.26%	1.45%	1.21%	0.71%	1.7%	6.78%	–	1.08%	2.14%	8.32%	1.92%	2.27%	3.63%	1.71%	1.49%	1.6%	9.26%	3.66%	1.15%	Activity (Rattus norvegicus [18]): 1.13%; Activity (Rattus norvegicus [19]): 0.91%; Activity (Rattus norvegicus [21]): 9.69%; Activity (Rattus norvegicus [31]): 10.66%; Activity (Rattus norvegicus [23]): 0.95%
